Activity calls are given as the source filed them. The rule behind the calls is not given here.

From ChEMBL document CHEMBL1125455, “Novel anthraquinone inhibitors of human leukocyte elastase and cathepsin G” (J Med Chem, 1992) come the findings set out here.

Assay [1] has as its target T1, Cathepsin G (Homo sapiens) (UniProt P08311).
T1 sequence (whole entry): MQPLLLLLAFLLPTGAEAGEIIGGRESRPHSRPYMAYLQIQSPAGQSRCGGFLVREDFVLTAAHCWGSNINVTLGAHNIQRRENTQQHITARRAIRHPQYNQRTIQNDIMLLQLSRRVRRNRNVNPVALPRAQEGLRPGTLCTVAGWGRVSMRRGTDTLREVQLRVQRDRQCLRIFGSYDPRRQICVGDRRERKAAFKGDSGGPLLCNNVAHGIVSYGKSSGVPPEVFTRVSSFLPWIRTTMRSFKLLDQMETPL
Nature of the assay: Inhibitory activity against Cathepsin G (CatG) at 30 uM concentration.

In assay [2] the target is T2, Neutrophil elastase (Homo sapiens) (UniProt P08246).
T2 sequence (whole entry): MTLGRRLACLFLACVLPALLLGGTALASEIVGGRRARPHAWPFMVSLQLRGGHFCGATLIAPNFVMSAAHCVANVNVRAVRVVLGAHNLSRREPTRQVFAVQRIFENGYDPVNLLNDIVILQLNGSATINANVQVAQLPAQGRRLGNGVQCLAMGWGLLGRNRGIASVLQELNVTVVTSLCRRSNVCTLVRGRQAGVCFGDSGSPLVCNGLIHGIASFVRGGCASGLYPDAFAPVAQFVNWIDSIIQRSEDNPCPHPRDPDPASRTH
The assay is described as follows: Inhibitory activity against Human Leukocyte Elastase (HLE) at 30 uM concentration.

The target in assay [3] is T3, Neutrophil elastase (Homo sapiens, UniProt P08246).
T3 sequence (P08246 whole entry): T2 sequence (whole entry)
The assay is described as follows: Compound was tested for the enzyme inhibitory activity against Human Leukocyte Elastase (HLE) at 30 uM concentration.

In assay [4] the target is T4, Chymotrypsin-like elastase family member 2A (Sus scrofa) (UniProt P08419).
T4 sequence (whole entry): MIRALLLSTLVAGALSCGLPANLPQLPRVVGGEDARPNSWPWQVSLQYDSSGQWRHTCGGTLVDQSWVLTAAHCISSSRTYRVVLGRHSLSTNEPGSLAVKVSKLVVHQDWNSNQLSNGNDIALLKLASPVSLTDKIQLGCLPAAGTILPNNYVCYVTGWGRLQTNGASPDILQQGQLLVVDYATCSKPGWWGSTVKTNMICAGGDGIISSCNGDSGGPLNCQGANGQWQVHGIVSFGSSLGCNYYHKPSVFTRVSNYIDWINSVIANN
The assay is described as follows: Inhibitory activity against Porcine Pancreatic Elastase (PPE) at 30 uM concentration; NI = no inhibition.

Assay [5] has as its target T1, Cathepsin G (Homo sapiens). Nature of the assay: Inhibitory activity against Cathepsin G (CatG) at 27 uM concentration.
The target in assay [6] is Chymotrypsinogen A (Bos taurus) (UniProt P00766). Nature of the assay: Inhibitory activity against Chymotrypsinogen at 27 uM concentration.
The target in assay [7] is T3, Neutrophil elastase. Nature of the assay: Compound was tested for the enzyme inhibitory activity against Human Leukocyte Elastase (HLE) at 27 uM concentration.
Assay [8] has as its target T4, Chymotrypsin-like elastase family member 2A (Sus scrofa). Nature of the assay: Inhibitory activity against Porcine Pancreatic Elastase (PPE) at 27 uM concentration; NI = no inhibition.
The target in assay [9] is T2, Neutrophil elastase (Homo sapiens). The following applies: 27 uM.
The target of assay [10] is T1, Cathepsin G (Homo sapiens). Nature of the assay: Inhibitory activity against Cathepsin G (CatG) at 29 uM concentration.
For assay [11], the target named is Chymotrypsinogen A (Bos taurus) (UniProt P00766). Nature of the assay: Inhibitory activity against Chymotrypsinogen at 29 uM concentration; NI = no inhibition.
Assay [12] has as its target T2, Neutrophil elastase (Homo sapiens). The assay is described as follows: Inhibitory activity against Human Leukocyte Elastase (HLE) at 29 uM concentration; NI = no inhibition.
The target in assay [13] is T4, Chymotrypsin-like elastase family member 2A (Sus scrofa). The assay is described as follows: Inhibitory activity against Porcine Pancreatic Elastase (PPE) at 29 uM concentration; NI = no inhibition.
For assay [14], the target named is T1, Cathepsin G (Homo sapiens). Nature of the assay: Inhibitory activity against Cathepsin G (CatG) at 28 uM concentration.
Assay [15] deals with T2, Neutrophil elastase (Homo sapiens). Nature of the assay: Inhibitory activity against Human Leukocyte Elastase (HLE) at 28 uM concentration.
Assay [16] addresses T4, Chymotrypsin-like elastase family member 2A (Sus scrofa). The assay is described as follows: Inhibitory activity against Porcine Pancreatic Elastase (PPE) at 28 uM concentration; NI = no inhibition.
The target in assay [17] is Chymotrypsinogen A (Bos taurus) (UniProt P00766). Nature of the assay: Inhibitory activity against Chymotrypsinogen at 28 uM concentration.
Assay [18] shares this target. Nature of the assay: Inhibitory activity against Chymotrypsinogen at 56 uM concentration; NI = no inhibition.
The target in assay [19] is T1, Cathepsin G (Homo sapiens). Nature of the assay: Inhibitory activity against Cathepsin G (CatG) at 56 uM concentration; NI = no inhibition.
The target in assay [20] is T4, Chymotrypsin-like elastase family member 2A (Sus scrofa). The assay is described as follows: Inhibitory activity against Porcine Pancreatic Elastase (PPE) at 56 uM concentration; NI = no inhibition.
Assay [21] has as its target T2, Neutrophil elastase (Homo sapiens). Nature of the assay: Inhibitory activity against Human Leukocyte Elastase (HLE) at 56 uM concentration; NI = no inhibition.
Assay [22] addresses T1, Cathepsin G (Homo sapiens). Nature of the assay: Inhibitory activity against Cathepsin G (CatG) at 65 uM concentration.
In assay [23] the target is T4, Chymotrypsin-like elastase family member 2A (Sus scrofa). The assay is described as follows: Inhibitory activity against Porcine Pancreatic Elastase (PPE) at 65 uM concentration; NI = no inhibition.
Assay [24] has as its target T3, Neutrophil elastase. Nature of the assay: Compound was tested for the enzyme inhibitory activity against Human Leukocyte Elastase (HLE) at 65 uM concentration.
Assay [25] deals with T2, Neutrophil elastase (Homo sapiens). The assay is described as follows: Inhibitory activity against Human Leukocyte Elastase (HLE) at 65 uM concentration.
The target of assay [26] is Chymotrypsinogen A (Bos taurus) (UniProt P00766). The assay is described as follows: Inhibitory activity against Chymotrypsinogen at 53 uM concentration. The essentials: (§1)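 Percent inhibition of enzyme activity at a single inhibitor concentration. Assays run at 25 °C in 0.1 M HEPES, 0.5 M NaCl, pH 7.5, with 9-11% DMSO. The method otherwise follows an earlier report.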

Assay [27] addresses T1, Cathepsin G (Homo sapiens). The assay is described as follows: Inhibitory activity against Cathepsin G (CatG) at 53 uM concentration. The essentials:
as §1

Assay [28] deals with T2, Neutrophil elastase (Homo sapiens). The assay is described as follows: Inhibitory activity against Human Leukocyte Elastase (HLE) at 53 uM concentration. The essentials: as §1
Assay [29] addresses T4, Chymotrypsin-like elastase family member 2A (Sus scrofa). Nature of the assay: Inhibitory activity against Porcine Pancreatic Elastase (PPE) at 53 uM concentration; NI = no inhibition. An outline of the steps: as §1
Assay [30] concerns the target T3, Neutrophil elastase. Nature of the assay: Compound was tested for the enzyme inhibitory activity against Human Leukocyte Elastase (HLE) at 53 uM concentration. An outline of the steps: as §1
In assay [31] the target is Chymotrypsinogen A (Bos taurus) (UniProt P00766). Nature of the assay: Inhibitory activity against Chymotrypsinogen at 28 uM concentration; NI = no inhibition.
Assay [32] has as its target T3, Neutrophil elastase. Nature of the assay: Compound was tested for the enzyme inhibitory activity against Human Leukocyte Elastase (HLE) at 28 uM concentration.
Assay [33] has as its target Chymotrypsinogen A (Bos taurus) (UniProt P00766). The assay is described as follows: Inhibitory activity against Chymotrypsinogen at 55 uM concentration.
For assay [34], the target named is T1, Cathepsin G (Homo sapiens). Nature of the assay: Inhibitory activity against Cathepsin G (CatG) at 55 uM concentration.
The target of assay [35] is T4, Chymotrypsin-like elastase family member 2A (Sus scrofa). The assay is described as follows: Inhibitory activity against Porcine Pancreatic Elastase (PPE) at 55 uM concentration; NI = no inhibition.
Assay [36] has as its target T3, Neutrophil elastase. The assay is described as follows: Compound was tested for the enzyme inhibitory activity against Human Leukocyte Elastase (HLE) at 55 uM concentration.
Assay [37] addresses T2, Neutrophil elastase (Homo sapiens). The assay is described as follows: Inhibitory activity against Human Leukocyte Elastase (HLE) at 55 uM concentration.
For assay [38] the target is unchanged. The assay is described as follows: Inhibitory activity against Human Leukocyte Elastase (HLE) at 52 uM concentration.
Assay [39] has as its target T3, Neutrophil elastase. Nature of the assay: Compound was tested for the enzyme inhibitory activity against Human Leukocyte Elastase (HLE) at 52 uM concentration.
The target of assay [40] is T4, Chymotrypsin-like elastase family member 2A (Sus scrofa). Nature of the assay: Inhibitory activity against Porcine Pancreatic Elastase (PPE) at 52 uM concentration; NI = no inhibition.
Assay [41] has as its target Chymotrypsinogen A (Bos taurus) (UniProt P00766). Nature of the assay: Inhibitory activity against Chymotrypsinogen at 52 uM concentration; NI = no inhibition.

What is called inhibition is how much of the control response was suppressed. As usually defined, the IC50 is the concentration needed to halve the response being measured. Low values mean higher potency, high ones lower potency. Consider `COc1cc(OC)c2c(c1)C(=O)c1cc(C(Br)Br)cc(OC)c1C2=O`, for which the inhibition in assay [1] was 24%; in assay [2], 61%. Besides, at Neutrophil elastase [3], the IC50 was 17 µM. Further, the inhibition entry in assay [4] is “inactive”.
Take `COc1cc(OC)c2c(c1)C(=O)c1ccc(C)c(O)c1C2=O`: the inhibition in assay [5] was determined as 4%; in assay [6], 7%; in assay [9], 80%. On Neutrophil elastase [7], this molecule came in with an IC50 of 13 µM. In assay [8], the inhibition result is “inactive”.
Take `COc1cc(OC)c2c(c1)C(=O)c1cc(CBr)cc(OC)c1C2=O`: the inhibition in [10] is 14%. Besides, the inhibition result in assay [11], in [12] and in assay [13] was “inactive” in each case.
For the molecule `CC(=O)Oc1cc(OC(C)=O)c2c(c1)C(=O)c1cc(CBr)cc(OC(C)=O)c1C2=O`, the results for the inhibition in assay [14], in assay [15] and in [17] were 9%, 28% and 3%, respectively. In addition, the inhibition result in [16] was “inactive”.
Consider `CC(=O)Oc1cccc2c1C(=O)c1c(OC(C)=O)cc(C)cc1C2=O`, for which the inhibition entry in assay [18], in assay [19], in assay [20] and in assay [21] was “inactive” in each case.
As for `COc1cc(O)c2c(c1)C(=O)c1cc(C)cc(O)c1C2=O` [PHYSCION], the inhibition came out at 39% in assay [22] and 100% in assay [25]. Besides, the inhibition entry in assay [23] is “inactive”. On Neutrophil elastase [24], this molecule displayed an IC50 of 6.2 µM.
With `Cc1cc(O)c2c(c1)C(=O)c1cc(O)cc(O)c1C2=O` [EMODIN], the inhibition in [26] amounted to 2%; in assay [27], 42%; in assay [28] it was 55%. For the same molecule, the inhibition entry in assay [29] is “inactive”. In addition, the IC50 against Neutrophil elastase [30] is 52 µM.
On to `Cc1cc(O)c2c(c1)C(=O)c1cccc(O)c1C2=O` [CHRYSOPHANOL], for which the inhibition in [14] is 39%; in assay [15] it was 79%. Further, the inhibition result in assay [31] and in assay [16] was “inactive” in each case. Further, at Neutrophil elastase [32], the midpoint of inhibition, the IC50, lay at 18 µM.
In the case of `Cc1ccc2c(c1O)C(=O)c1c(O)cc(O)cc1C2=O`, the figures for the inhibition in assay [33], in [34] and in assay [37] were 5%, 13% and 100%, respectively. For the same molecule, in assay [35], the inhibition result was “inactive”. The molecule further gave an IC50 on Neutrophil elastase [36] of 21 µM.
As for `CC(=O)Oc1cc(OC(C)=O)c2c(c1)C(=O)c1ccc(C)c(OC(C)=O)c1C2=O`, in assay [38], the inhibition was 96%. For the same molecule, the IC50 at Neutrophil elastase [39] amounted to 12 µM. For the same molecule, the inhibition entry in assay [40] and in [41] was “inactive” in each case.
